Columns and labels:
[1] = system: Salmonidae; test: Displacement of ethidium bromide form salmon testes sperm DNA by fluorescence plate reader
In short: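 Salmon testes sperm DNA (25 μg mL⁻¹) with ethidium bromide (0.5 μg mL⁻¹) in TE, compound final concentrations 100 to 0.01 μM in tenfold steps. n = 4 per dose, n = 8 for controls. Fluorescence measured, background EtBr subtracted and divided by the DNA+EtBr control. KS is the concentration giving 50% fluorescence decrease.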

[2] = target: T1, DNA topoisomerase 1 (Homo sapiens) (UniProt P11387); test: Inhibition of topoisomerase 1-mediated relaxation of supercoiled DNA assessed as DNA cleavage at 500 uM relative to control; set-up: scale not given: the % may be the effect or the level left
T1 sequence (whole entry): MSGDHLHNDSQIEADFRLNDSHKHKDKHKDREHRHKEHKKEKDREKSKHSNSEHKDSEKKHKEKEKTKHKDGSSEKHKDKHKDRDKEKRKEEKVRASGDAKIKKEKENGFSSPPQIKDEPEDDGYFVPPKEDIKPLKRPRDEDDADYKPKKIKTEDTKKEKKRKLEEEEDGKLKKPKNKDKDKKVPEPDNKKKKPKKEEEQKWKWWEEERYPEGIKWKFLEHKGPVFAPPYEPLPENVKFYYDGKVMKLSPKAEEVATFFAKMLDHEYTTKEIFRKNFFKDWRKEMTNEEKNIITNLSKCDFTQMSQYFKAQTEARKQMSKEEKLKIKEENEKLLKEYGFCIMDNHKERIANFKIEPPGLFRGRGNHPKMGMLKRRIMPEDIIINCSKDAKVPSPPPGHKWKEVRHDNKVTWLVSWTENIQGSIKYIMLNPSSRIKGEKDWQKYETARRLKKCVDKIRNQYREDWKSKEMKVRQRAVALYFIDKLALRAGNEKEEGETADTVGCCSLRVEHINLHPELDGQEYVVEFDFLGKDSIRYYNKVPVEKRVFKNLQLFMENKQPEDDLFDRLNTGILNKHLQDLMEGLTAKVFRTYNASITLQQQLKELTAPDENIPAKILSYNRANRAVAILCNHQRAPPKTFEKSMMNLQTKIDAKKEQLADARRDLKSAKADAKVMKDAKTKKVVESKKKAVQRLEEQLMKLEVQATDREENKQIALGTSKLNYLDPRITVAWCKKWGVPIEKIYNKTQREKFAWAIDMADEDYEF
In short: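 Radiolabeled supercoiled rf M13 mp19 DNA with purified topoisomerase I (80-120 ng) in Tris-HCl 50 mM pH 7.5, KCl 85 mM, MgCl2 10 mM, EDTA 0.5 mM, BSA 30 μg/mL, DTT 2 mM. Compound in DMSO, 30 °C for 30 min, then proteinase K/SDS at 37 °C for 60 min. 0.8% agarose gel, bands excised and scintillation counted. % cleaved from nicked plus linear bands over total, minus endogenous cleavage. 9-aminocamptothecin as reference.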

[3] = system: HCT-116; test: Cytotoxicity against human HCT116 cells after 72 hrs by MTS assay; type: functional, cell-based; details: HCT-116, 72 h
In short: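 HCT-116 colon tumor cells plated and incubated overnight at 37 °C, then given serially diluted samples in DMSO for a further 72 h. Etoposide as positive control and DMSO as negative control. MTS/PMS added for 3 h, absorbance read at 490 nm, IC50 derived from serial dilution data.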

[4] = target: T1, DNA topoisomerase 1 (Homo sapiens); test: Inhibition of topoisomerase 1-mediated relaxation of supercoiled DNA assessed as DNA cleavage at 9 uM relative to control; set-up: scale not given: the % may be the effect or the level left
In short: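 Radiolabelled supercoiled rf M13 mp19 DNA (500 ng) and purified topoisomerase I (80-120 ng) in Tris-HCl 50 mM pH 7.5, KCl 85 mM, MgCl2 10 mM, EDTA 0.5 mM, BSA 30 µg/mL, DTT 2 mM. Compound added in DMSO; 30 °C, 30 min. Proteinase K/SDS stop (37 °C, 60 min). Bands resolved on 0.8% agarose, excised and scintillation-counted. Nicked+linear counts taken as % of total, minus endogenous cleavage.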

Structure (SMILES) | IC50 [3] [nM] | further results
Cn1cc2c3c1C(=O)c1[nH]cc(-c4ccc(O)cc4)c1C3=[N+]([O-])CC2 | 16500 | Ks [1]: 30 µM; Activity [2]: 26%
O=C1C(Br)=CC2(C=C1Br)CCNC1=C2C2=NCCc3c(Br)[nH]c(c32)C1=O | 77 | 
O=C1C2=C(C3=NCCc4c(Br)[nH]c1c43)C1(C=CN2)C=C(Br)C(O)C(Br)=C1 (stereo not given) | 222 | 
O=C1C2=C(C3=NCCc4c(Br)[nH]c1c43)C1(C=C(Br)C(O)C(Br)=C1)CCN2 (stereo not given) | 645 | 
COC1[C@H]2C(=O)C=C3S[C@H]4C[C@]31C1=C(N4)C(=O)c3[nH]cc4c3C1=[N+]2CC4 (stereo not given in full) | 232 | 
O=C1C2=C(C3=NCCc4c[nH]c1c43)C1(C=CN2)C=C(Br)C(O)C(Br)=C1 (stereo not given) | 197 | 
O=C1c2[nH]cc3c2C(=[N+](O)CC3)c2c(-c3ccc(O)cc3)c[nH]c21 | 128000 | Ks [1]: 20 µM; Activity [2]: 45%
O=C1C2=C3C4=[N+](CCc5c(Br)[nH]c1c54)C1C(O)C(Br)=CC3(CCN2)C1O (stereo not given) | 12500 | 
NC1[C@H]2C(=O)C=C3S[C@H]4C[C@]31C1=C(N4)C(=O)c3[nH]cc4c3C1=[N+]2CC4 (stereo not given in full) | 119 | 
CC[C@@]1(O)C(=O)OCc2c1cc1n(c2=O)Cc2cc3c(N)cccc3nc2-1 |  | Activity [4]: 87%
O=C1c2[nH]cc3c2C(=NCC3)c2c(-c3c[nH]c4ccccc34)c[nH]c21 |  | Ks [1]: 20 µM
CN1CCc2c[nH]c3c2C1=CC(=O)C3=O [DAMIRONE B] | 3100 | 
O=C1C2=C(C3=NCCc4c[nH]c1c43)C1(C=C(Br)C(O)C(Br)=C1)CCN2 (stereo not given) [DIHYDRODISCORHABDIN C] | 323 | 
O=C1C2=C3C4=[N+](CCc5c[nH]c1c54)[C@H]1C[C@@]34C[C@@H](N2)SC4=CC1=O [DISCORHABDIN D] | 595 | 
O=C1C=CC23CC(NC4=C2C2=NCCc5c[nH]c(c52)C4=O)SC3=C1 (stereo not given) [DISCORHABDIN G] | 327 | 
O=C(O)CNC1C2C(=O)C=C3SC4CC31C1=C(N4)C(=O)c3[nH]cc4c3C1=[N+]2CC4 (stereo not given) [DISCORHABDIN N] | 2250 | 
O=C1C2=C3C4=[N+](CCc5c[nH]c1c54)C1CC3(C=C(Br)C1O)CCN2 (stereo not given) [DISCORHABDIN V] | 1270 | 
O=C1C[C@H]2S[C@H]3C[C@]2(C=C1Br)C1=C(N3)C(=O)c2[nH]cc3c2C1=NCC3 [DISCORHABDINE A] | 7 | 
C[N+]1=C2C=C(N)C(=O)c3[nH]cc(c32)CC1 [MAKALUVAMINE C] | 1090 | 
CN1CCc2c[nH]c(C(=O)O)c2C1=O [MAKALUVIC ACID A] | 28400 | 
O=C1c2[nH]cc3c2C(=NCC3)c2c(-c3ccc(O)cc3)c[nH]c21 [TSITSIKAMMAMINE A] | 1410 | Ks [1]: 15 µM; Activity [2]: 59%
Cn1cc2c3c1C(=O)c1[nH]cc(-c4ccc(O)cc4)c1C3=NCC2 [TSITSIKAMMAMINE B] | 2380 | Ks [1]: 45 µM; Activity [2]: 27%

From ChEMBL document CHEMBL1148193, “Cytotoxic pyrroloiminoquinones from four new species of South African latrunculid sponges” (J Nat Prod, 2004)
